Measured values: publication PMC2229513 (The Journal of General Physiology, 2001)
Numbering of substitutions follows the chain as printed. Like-named read-outs stand apart in the source and are kept apart here.

Assays:
ENaC wt [1] = molecular target: T1, ENaC wt (Rattus norvegicus, UniProt P37089+P37090+P37091); test: Effect of extracellular MTSEA on INa; type: cell-based; details: 2-min extracellular application of 2.5 mM MTSEA
T1 sequence (P37089 1-698): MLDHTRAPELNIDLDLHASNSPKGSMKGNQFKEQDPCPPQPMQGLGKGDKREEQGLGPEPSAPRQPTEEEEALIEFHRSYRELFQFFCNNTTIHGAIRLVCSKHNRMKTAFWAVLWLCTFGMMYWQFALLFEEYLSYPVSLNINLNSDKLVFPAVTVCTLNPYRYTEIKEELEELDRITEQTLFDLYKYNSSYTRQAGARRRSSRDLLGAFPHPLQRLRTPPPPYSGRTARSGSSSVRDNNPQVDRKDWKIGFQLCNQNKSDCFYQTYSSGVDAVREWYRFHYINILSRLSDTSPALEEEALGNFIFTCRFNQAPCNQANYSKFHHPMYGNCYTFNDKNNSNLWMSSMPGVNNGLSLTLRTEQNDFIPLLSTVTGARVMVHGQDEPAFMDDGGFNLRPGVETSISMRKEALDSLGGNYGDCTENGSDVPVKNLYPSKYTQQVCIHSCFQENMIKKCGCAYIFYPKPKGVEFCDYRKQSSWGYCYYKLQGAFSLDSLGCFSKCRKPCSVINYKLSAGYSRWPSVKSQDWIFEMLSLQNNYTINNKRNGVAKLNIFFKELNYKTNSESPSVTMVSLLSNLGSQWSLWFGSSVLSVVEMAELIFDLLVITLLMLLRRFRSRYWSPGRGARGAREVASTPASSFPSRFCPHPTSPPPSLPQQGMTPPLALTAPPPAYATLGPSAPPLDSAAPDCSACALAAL
T1 sequence (P37090 1-638): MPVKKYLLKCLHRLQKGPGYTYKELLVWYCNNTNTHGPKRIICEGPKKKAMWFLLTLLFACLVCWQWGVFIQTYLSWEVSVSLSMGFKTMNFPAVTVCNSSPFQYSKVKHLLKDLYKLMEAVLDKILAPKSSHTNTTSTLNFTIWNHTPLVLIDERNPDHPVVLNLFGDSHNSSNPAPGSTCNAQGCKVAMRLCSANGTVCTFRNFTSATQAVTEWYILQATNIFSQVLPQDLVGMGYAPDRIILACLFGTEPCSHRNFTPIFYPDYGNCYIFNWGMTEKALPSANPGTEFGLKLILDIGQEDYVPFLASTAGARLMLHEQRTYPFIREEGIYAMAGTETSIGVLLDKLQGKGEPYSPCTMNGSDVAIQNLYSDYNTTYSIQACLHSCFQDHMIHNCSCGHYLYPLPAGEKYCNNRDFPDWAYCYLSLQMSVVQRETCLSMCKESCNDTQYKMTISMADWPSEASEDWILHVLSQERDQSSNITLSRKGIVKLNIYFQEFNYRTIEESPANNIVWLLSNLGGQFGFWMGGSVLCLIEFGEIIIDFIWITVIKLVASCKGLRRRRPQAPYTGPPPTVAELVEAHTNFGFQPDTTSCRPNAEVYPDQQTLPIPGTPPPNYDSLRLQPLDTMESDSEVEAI
T1 sequence (P37091 1-650): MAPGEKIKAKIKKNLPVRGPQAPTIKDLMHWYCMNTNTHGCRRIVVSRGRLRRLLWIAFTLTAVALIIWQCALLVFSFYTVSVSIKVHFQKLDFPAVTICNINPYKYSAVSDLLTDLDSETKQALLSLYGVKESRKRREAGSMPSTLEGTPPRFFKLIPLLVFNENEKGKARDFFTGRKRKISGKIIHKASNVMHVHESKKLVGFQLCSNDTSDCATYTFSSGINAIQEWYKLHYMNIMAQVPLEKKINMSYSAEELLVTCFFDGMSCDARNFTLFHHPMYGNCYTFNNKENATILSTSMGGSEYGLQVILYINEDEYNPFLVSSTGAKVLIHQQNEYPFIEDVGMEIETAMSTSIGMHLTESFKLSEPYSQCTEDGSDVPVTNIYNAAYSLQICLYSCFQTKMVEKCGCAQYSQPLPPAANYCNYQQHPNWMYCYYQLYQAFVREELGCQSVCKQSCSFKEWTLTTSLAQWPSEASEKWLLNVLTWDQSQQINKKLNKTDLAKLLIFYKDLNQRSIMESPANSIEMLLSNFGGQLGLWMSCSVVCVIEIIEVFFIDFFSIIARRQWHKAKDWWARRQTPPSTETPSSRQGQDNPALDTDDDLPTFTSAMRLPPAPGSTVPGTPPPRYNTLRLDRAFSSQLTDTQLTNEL
Summary of the method: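 Two-electrode voltage clamp was run on Xenopus oocytes 16–48 h after injecting rat αβγ ENaC cRNAs (100 nl, 100 ng/μl total). INa was the current sensitive to 100 μM amiloride. Aqueous MTSEA stock was made fresh, kept on ice and diluted into bath immediately before use.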

αS589H ENaC mutant = molecular target: T2, αS589H ENaC mutant (Rattus norvegicus, UniProt P37089+P37090+P37091, S589H); type: cell-based
T2 sequence (P37089 1-698 S589H): T1 sequence (P37089 1-698) with S589H
T2 sequence (P37090 1-638): T1 sequence (P37090 1-638)
T2 sequence (P37091 1-650): T1 sequence (P37091 1-650)
Summary of the method: (§1)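 Stage V–VI Xenopus oocytes were pressure-injected with 100 nl of equal amounts of rat α, β and γ ENaC cRNAs (mutations in α only), 100 ng/μl total. Two-electrode voltage clamp was done 16–48 h post-injection. For other permeant cations, Na+ was replaced at the same concentration.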

[2] = test system: wt and mutant (αS589) ENaC channels; test: Block of ionic currents by 100 μM amiloride; type: cell-based, rat
Summary of the method: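 Oocytes were co-injected with rat αβγ ENaC cRNAs (100 nl, 100 ng/μl total, equal amounts of each subunit) and recorded by two-electrode voltage clamp 16–48 h later. Amiloride-sensitive current was taken as the difference between currents with and without 100 μM amiloride in the bath.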

αS589N ENaC mutant = molecular target: T3, αS589N ENaC mutant (Rattus norvegicus, UniProt P37089+P37090+P37091, S589N); type: cell-based
T3 sequence (P37089 1-698 S589N): T1 sequence (P37089 1-698) with S589N
T3 sequence (P37090 1-638): T1 sequence (P37090 1-638)
T3 sequence (P37091 1-650): T1 sequence (P37091 1-650)
Summary of the method: as §1

αE598A ENaC mutant = molecular target: T4, αE598A ENaC mutant (Rattus norvegicus, UniProt P37089+P37090+P37091, E598A); test: Amiloride block of αE598A mutant; type: cell-based
T4 sequence (P37089 1-698 E598A): T1 sequence (P37089 1-698) with E598A
T4 sequence (P37090 1-638): T1 sequence (P37090 1-638)
T4 sequence (P37091 1-650): T1 sequence (P37091 1-650)

αS589D ENaC mutant = molecular target: T5, αS589D ENaC mutant (Rattus norvegicus, UniProt P37089+P37090+P37091, S589D); type: cell-based
T5 sequence (P37089 1-698 S589D): T1 sequence (P37089 1-698) with S589D
T5 sequence (P37090 1-638): T1 sequence (P37090 1-638)
T5 sequence (P37091 1-650): T1 sequence (P37091 1-650)
Summary of the method: as §1

[3] = test system: ENaC mutants of α (S583), β (G525) or γ subunit (G537); details: mutations of α S583, β G525 or γ G537; ref Schild et al. 1997; cited from earlier work
ENaC wt [4] = molecular target: T1, ENaC wt; type: cell-based
Summary of the method: as §1

Row | ratio of INa after MTSEA application relative to the initial INa (ENaC wt [1]) | IC50 (αS589H ENaC mutant) | increase of the IC50 for amiloride block (factor vs wt) (αS589H ENaC mutant; αS589H relative to ENaC wt) | IC50 (αS589N ENaC mutant; IC50 for amiloride block of the NH4+ current, NH4+ current, n = 6–7) | IC50 (αS589N ENaC mutant; IC50 for amiloride block, Na+ as the main extracellular cation, n = 6–16) | amiloride block compared with wt (αE598A ENaC mutant) | IC50 (αS589D ENaC mutant) | IC50 (ENaC wt [4]) | SMILES | block of ionic currents [2] | decrease of channel affinity for amiloride [3]
1 | 0.77 ± 0.33 |  |  |  |  |  |  |  | CS(=O)(=O)SCCN [MTSEA, aminoethyl methanethiosulfate] |  | 
2 |  | 2800 ± 650 nM | 16 | 190 ± 60 nM | 440 ± 50 nM | not different from wt | 100 ± 20 nM | 180 ± 80 nM | N=C(N)NC(=O)c1nc(Cl)c(N)nc1N [amiloride] | completely blocked | two to three orders of magnitude
